The values that follow come from publication PMC9463588 (The Journal of Biological Chemistry, 2022).

“Also recorded” adds a separate entry of the source. Read-outs that look alike come from different tables or passages of the source.

Data set [1] concerns the target T1, human CYP8B1 (Homo sapiens, UniProt Q9UNU6).
T1 sequence (Q9UNU6 26-501 limits assumed): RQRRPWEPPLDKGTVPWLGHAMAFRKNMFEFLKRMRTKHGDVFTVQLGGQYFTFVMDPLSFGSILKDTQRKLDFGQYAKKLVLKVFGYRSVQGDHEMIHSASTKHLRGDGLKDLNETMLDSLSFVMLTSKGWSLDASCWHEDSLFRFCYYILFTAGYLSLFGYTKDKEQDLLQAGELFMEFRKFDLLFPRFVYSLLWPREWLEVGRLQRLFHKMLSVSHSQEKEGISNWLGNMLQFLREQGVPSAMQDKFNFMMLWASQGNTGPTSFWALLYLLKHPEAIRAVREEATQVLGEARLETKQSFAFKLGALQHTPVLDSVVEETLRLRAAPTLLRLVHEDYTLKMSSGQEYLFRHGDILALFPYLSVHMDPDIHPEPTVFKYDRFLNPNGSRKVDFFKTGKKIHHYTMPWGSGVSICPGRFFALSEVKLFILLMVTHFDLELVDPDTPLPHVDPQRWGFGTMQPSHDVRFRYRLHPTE
Description: Ligand-binding assay by shift of the heme Soret peak, wild type CYP8B1. The note with it: for Shift in Soret peak: spectral binding type, wild type CYP8B1; for Kd / KD: azoles, single site binding fit, interval in parentheses. The procedure, abridged: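 Recombinant human CYP8B1 was expressed in E. coli with groES-groEL co-expression and purified by Ni-NTA and cation-exchange chromatography. Ligand was titrated into 1 μM enzyme in 50 mM potassium phosphate with 20% glycerol, in a 1 cm cuvette; azoles were dissolved in DMSO. The Soret shift (local absorbance maximum minus minimum) was plotted against concentration and fitted to a single-site specific binding equation, in triplicate.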

The target of the next data set is T2, CYP8B1 W281F (Homo sapiens, UniProt Q9UNU6, W281F).
T2 sequence (Q9UNU6 26-501 W281F limits assumed): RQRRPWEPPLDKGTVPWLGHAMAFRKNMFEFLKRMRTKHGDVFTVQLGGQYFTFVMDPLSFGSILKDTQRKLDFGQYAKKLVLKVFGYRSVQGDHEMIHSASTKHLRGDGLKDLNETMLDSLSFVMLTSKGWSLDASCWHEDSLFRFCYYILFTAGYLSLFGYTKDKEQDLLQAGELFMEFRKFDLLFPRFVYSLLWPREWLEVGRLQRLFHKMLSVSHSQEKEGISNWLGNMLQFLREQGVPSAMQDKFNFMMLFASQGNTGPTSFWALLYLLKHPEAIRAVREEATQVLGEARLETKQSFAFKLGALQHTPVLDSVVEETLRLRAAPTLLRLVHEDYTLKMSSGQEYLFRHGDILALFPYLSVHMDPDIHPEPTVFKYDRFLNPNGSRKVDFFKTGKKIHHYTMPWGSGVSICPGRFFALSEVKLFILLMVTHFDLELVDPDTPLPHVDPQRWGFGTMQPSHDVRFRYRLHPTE
Description: Ligand-binding assay by shift of the heme Soret peak, CYP8B1 W281F mutant.

In data set [2] the target is T1, human CYP8B1. Description: CYP8B1 inhibition assays. The data set is classed as biochemical. The note with it: activity remaining vs control without inhibitor, 80 μM inhibitor. The procedure, abridged:
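Test compound at 80 μM was added to the kinetic assay: 0.01 μM CYP8B1 and 0.06 μM human P450 reductase in 50 mM potassium phosphate pH 7.4 with 20% glycerol, preincubated 10 min at room temperature. Substrate 7α-hydroxycholest-4-en-3-one was added, 200 μM NADPH started the reaction at 37 °C, and chloroform stopped it. The 12α-hydroxy product was measured by HPLC-UV at 240 nm. Activity is % of an inhibitor-free control; duplicate or triplicate.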

For data set [3] the following is noted: cited from earlier work.
Substrate in data set [4]: CC(C)CCC[C@@H](C)[C@H]1CC[C@H]2[C@@H]3[C@H](O)CC4=CC(=O)CC[C@]4(C)[C@H]3CC[C@]12C
The data set is classed as biochemical, human. The settings on record: other: W281F mutant, 95% CI; pH 7.4.

Substrate in data set [5]: CC(C)CCC[C@@H](C)[C@H]1CC[C@H]2[C@@H]3[C@H](O)CC4=CC(=O)CC[C@]4(C)[C@H]3CC[C@]12C
The data set is classed as biochemical, human. The note with it: other: wild type CYP8B1, 95% CI; pH 7.4.

On to `CC(C)CCC[C@@H](C)[C@H]1CC[C@H]2[C@@H]3[C@H](O)CC4=CC(=O)CC[C@]4(C)[C@H]3CC[C@]12C` [7α-hydroxycholest-4-en-3-one], for which, at human CYP8B1 [1], the “Shift in Soret peak” value was “type I”. Also, at CYP8B1 W281F, the dissociation constant (Kd) – broadly, a measure of binding affinity in units of concentration – was 34.3 nM.

In the case of `CC(=O)N1CCN(c2ccc(OCC3COC(Cn4ccnc4)(c4ccc(Cl)cc4Cl)O3)cc2)CC1` (centres unmarked) [Ketoconazole], the “Turnover at 80 μM (%)” value on human CYP8B1 [2] is on record as 16%. Besides, on human CYP8B1 [1], the Kd came to 1300 nM, the KD entry is “micromolar” and the “Shift in Soret peak” value is reported as “Type II”.

On to `Clc1ccc(COC(Cn2ccnc2)c2ccc(Cl)cc2Cl)cc1` (centres unmarked) [Econazole], for which the “Turnover at 80 μM (%)” value on human CYP8B1 [2] is 1.7%. For the same molecule, on human CYP8B1 [1], the Kd is 57 nM, the KD result is “submicromolar” and the “Shift in Soret peak” value is on record as “Type II”.

Take `Clc1ccccc1C(c1ccccc1)(c1ccccc1)n1ccnc1` [Clotrimazole]: the “Turnover at 80 μM (%)” value at human CYP8B1 [2] is on record as 6.8%. In addition, on human CYP8B1 [1], the Kd is 1600 nM and the “Shift in Soret peak” value was “Type II”.

Turning to `C[C@H](CCC(=O)O)[C@H]1CC[C@H]2[C@@H]3[C@H](O)C[C@@H]4C[C@H](O)CC[C@]4(C)[C@H]3C[C@H](O)[C@]12C` [Cholic acid], the critical micellar concentration in data set [3] is about 50 µM.

With `Clc1ccc(COC(Cn2ccnc2)c2ccc(Cl)cc2Cl)c(Cl)c1` (centres unmarked) [Miconazole], at human CYP8B1 [2], the “Turnover at 80 μM (%)” value was found to be 0.75%. The “Turnover at 80 μM (%)” value at human CYP8B1 [2] (listed as miconazole) is on record as “less than 1%”. Moreover, at human CYP8B1 [1], the Kd amounted to 98 nM, the KD entry was “submicromolar” and the “Shift in Soret peak” value is reported as “Type II”.

For `Clc1cccc(C(c2ccc3[nH]cnc3c2)n2ccnc2)c1` (centres unmarked) [Liarozole], the “Turnover at 80 μM (%)” value at human CYP8B1 [2] came out at 30%. Also, at human CYP8B1 [1], the dissociation constant Kd came out at 1300 nM and the “Shift in Soret peak” value was “Type II”.

Take `Clc1ccc(C(Cn2ccnc2)OCc2ccsc2Cl)c(Cl)c1` (centres unmarked) [Tioconazole]: the “Turnover at 80 μM (%)” value on human CYP8B1 [2] is listed as 1.4%. Besides, on human CYP8B1 [1], the dissociation constant Kd was found to be 210 nM, the KD result is “submicromolar” and the “Shift in Soret peak” value is “Type II”.

Consider `OC(Cn1cncn1)(Cn1cncn1)c1ccc(F)cc1F` [Fluconazole], for which the “Turnover at 80 μM (%)” value at human CYP8B1 [2] is recorded as 95%. For the same molecule, the “Shift in Soret peak” value on human CYP8B1 [1] is on record as “None”; on human CYP8B1 [1] (listed as fluconazole), “did not induce a shift; also recorded: no binding”.

B1: CYP8B1 W281F (Homo sapiens; W281F) (protein)
chain: RQRRPWEPPLDKGTVPWLGHAMAFRKNMFEFLKRMRTKHGDVFTVQLGGQYFTFVMDPLSFGSILKDTQRKLDFGQYAKKLVLKVFGYRSVQGDHEMIHSASTKHLRGDGLKDLNETMLDSLSFVMLTSKGWSLDASCWHEDSLFRFCYYILFTAGYLSLFGYTKDKEQDLLQAGELFMEFRKFDLLFPRFVYSLLWPREWLEVGRLQRLFHKMLSVSHSQEKEGISNWLGNMLQFLREQGVPSAMQDKFNFMMLFASQGNTGPTSFWALLYLLKHPEAIRAVREEATQVLGEARLETKQSFAFKLGALQHTPVLDSVVEETLRLRAAPTLLRLVHEDYTLKMSSGQEYLFRHGDILALFPYLSVHMDPDIHPEPTVFKYDRFLNPNGSRKVDFFKTGKKIHHYTMPWGSGVSICPGRFFALSEVKLFILLMVTHFDLELVDPDTPLPHVDPQRWGFGTMQPSHDVRFRYRLHPTE
For B1, in data set [4], the Michaelis constant (Km) (in general, the concentration of substrate that gives half-maximal velocity) was determined as 0.54 µM; the kcat (as a rule, the maximal rate divided by the concentration of active sites) was 0.02 s⁻¹; the kcat/Km worked out at 2.2 μM^−^1min^−1.

B2: human CYP8B1 (Homo sapiens) (protein)
chain: RQRRPWEPPLDKGTVPWLGHAMAFRKNMFEFLKRMRTKHGDVFTVQLGGQYFTFVMDPLSFGSILKDTQRKLDFGQYAKKLVLKVFGYRSVQGDHEMIHSASTKHLRGDGLKDLNETMLDSLSFVMLTSKGWSLDASCWHEDSLFRFCYYILFTAGYLSLFGYTKDKEQDLLQAGELFMEFRKFDLLFPRFVYSLLWPREWLEVGRLQRLFHKMLSVSHSQEKEGISNWLGNMLQFLREQGVPSAMQDKFNFMMLWASQGNTGPTSFWALLYLLKHPEAIRAVREEATQVLGEARLETKQSFAFKLGALQHTPVLDSVVEETLRLRAAPTLLRLVHEDYTLKMSSGQEYLFRHGDILALFPYLSVHMDPDIHPEPTVFKYDRFLNPNGSRKVDFFKTGKKIHHYTMPWGSGVSICPGRFFALSEVKLFILLMVTHFDLELVDPDTPLPHVDPQRWGFGTMQPSHDVRFRYRLHPTE
Consider B2, for which, in data set [5], the Km turned out to be 0.5 µM, the catalytic constant (kcat) amounted to 0.123 s⁻¹ and the kcat/Km is listed as 14.7 μM^−^1min^−1.
